The record followed here is ChEMBL document CHEMBL1156003, “A strategy of employing aminoheterocycles as amide mimics to identify novel, potent and bioavailable soluble epoxide hydrolase inhibitors” (Bioorg Med Chem Lett, 2009).

Data set [1] has as its target T1, Bifunctional epoxide hydrolase 2 (Homo sapiens, UniProt P34913).
T1 sequence (P34913 whole entry): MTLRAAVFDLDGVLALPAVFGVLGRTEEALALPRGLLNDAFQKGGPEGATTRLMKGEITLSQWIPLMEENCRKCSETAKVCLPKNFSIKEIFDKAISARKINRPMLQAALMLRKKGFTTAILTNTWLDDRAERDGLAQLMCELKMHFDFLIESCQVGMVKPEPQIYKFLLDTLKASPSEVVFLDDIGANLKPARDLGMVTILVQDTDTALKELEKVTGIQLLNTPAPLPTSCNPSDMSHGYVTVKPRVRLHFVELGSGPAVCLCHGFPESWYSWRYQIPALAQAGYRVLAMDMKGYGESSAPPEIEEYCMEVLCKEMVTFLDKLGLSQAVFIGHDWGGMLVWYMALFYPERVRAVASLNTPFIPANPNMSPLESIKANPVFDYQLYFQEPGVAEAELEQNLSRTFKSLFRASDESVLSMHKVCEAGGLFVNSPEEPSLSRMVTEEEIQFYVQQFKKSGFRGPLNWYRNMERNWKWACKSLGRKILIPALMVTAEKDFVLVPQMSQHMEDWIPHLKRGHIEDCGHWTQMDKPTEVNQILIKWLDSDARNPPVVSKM
As to the kind of experiment: Inhibition of human sEH. In a few lines:
(§1)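 Human and rat sEH enzyme inhibition; values from one or two experiments, each in triplicate, within 20% deviation on repeat.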

Data set [2] concerns the target T2, Bifunctional epoxide hydrolase 2 (Rattus norvegicus, UniProt P80299).
T2 sequence (P80299 whole entry): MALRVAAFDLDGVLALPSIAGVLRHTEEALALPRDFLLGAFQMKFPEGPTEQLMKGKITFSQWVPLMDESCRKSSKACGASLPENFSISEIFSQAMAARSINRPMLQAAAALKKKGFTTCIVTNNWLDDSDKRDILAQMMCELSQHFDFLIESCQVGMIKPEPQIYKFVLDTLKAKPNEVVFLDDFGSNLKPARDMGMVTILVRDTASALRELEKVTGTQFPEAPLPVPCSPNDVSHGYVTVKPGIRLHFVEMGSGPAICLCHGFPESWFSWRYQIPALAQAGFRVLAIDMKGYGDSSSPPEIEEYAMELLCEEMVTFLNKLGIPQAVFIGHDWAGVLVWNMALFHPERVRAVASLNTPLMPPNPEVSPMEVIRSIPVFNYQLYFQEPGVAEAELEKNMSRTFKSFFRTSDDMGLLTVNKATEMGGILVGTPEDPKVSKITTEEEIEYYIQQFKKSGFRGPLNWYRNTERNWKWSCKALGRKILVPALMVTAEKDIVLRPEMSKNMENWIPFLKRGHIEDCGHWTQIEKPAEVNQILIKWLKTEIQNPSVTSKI
The data set can be described thus: Inhibition of rat sEH. In a few lines: as §1

Data set [3] deals with Plasma. The data set can be described thus: Fraction unbound in human plasma at 0.2 to 25 uM. It counts as ADME, cell-free. Particulars: in the assay text read “0.5 to 25 uM” for “0.2 to 25 uM”. In a few lines: (§2)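 Free fraction measured with radiolabeled compound in human and rat plasma, compound at 0.5–25 μM.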
In data set [4] the test system is Plasma. As to the kind of experiment: Fraction unbound in rat plasma at 0.2 to 25 uM. The format is ADME, cell-free. Particulars: in the assay text read “0.5 to 25 uM” for “0.2 to 25 uM”. A digest of the protocol: as §2
A short description of data set [5]: Oral bioavailability in rat at 2 mg/kg. It counts as ADME, organism-based. Particulars: in vivo. A digest of the protocol: (§3)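 Rat PK: dosed at 1 mg/mL in ethanol/PEG/water (20:40:40); IV 1 mg/kg (n = 2), PO 2 mg/kg (n = 3). Blood levels measured by LC/MS/MS after acetonitrile protein precipitation.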
Data set [6] in a line: Volume of distribution at steady state in rat at 1 mg/kg, iv and 2 mg/kg, po. It counts as ADME, organism-based. Particulars: in vivo, read-out: Vdss. A digest of the protocol: as §3
Data set [7] can be described thus: Half life at steady state in rat at 1 mg/kg, iv and 2 mg/kg, po. It counts as ADME, organism-based. Particulars: in vivo. A digest of the protocol: as §3
A short description of data set [8]: Clearance in rat at 1 mg/kg, iv and 2 mg/kg, po. The format is ADME, organism-based. Particulars: in vivo. In a few lines: as §3
The target of data set [9] is T1, Bifunctional epoxide hydrolase 2. As to the kind of experiment: Inhibition of human sEH assessed as DHET production in presence of 10% human serum.

`FC(F)(F)c1ccc(Nc2noc3cccnc23)cc1`: in data set [1], the IC50 is 1100 nM. Still for that read-out and setting: in the case of `c1ccc(CNc2nc3ccccc3s2)cc1` it was above 10000 nM.

For the molecule `Fc1ccccc1-c1ccc2c(Nc3ccc(C(F)(F)F)cc3)noc2c1`, the IC50 amounted to 55 nM in data set [2] and 91 nM in [1]. In the same order, the values of `FC(F)(F)c1ccc(Nc2noc3c(-c4ccccc4C(F)(F)F)cccc23)cc1` are 79 nM and 4 nM. `FC(F)(F)c1cccc(CNc2cc(-c3ccccc3)ncn2)c1` registered an IC50 in data set [1] above 10000 nM.

Consider `FC(F)(F)Oc1ccccc1Nc1noc2ccccc12`, for which the IC50 in data set [1] came out at 5200 nM.

For `FC(F)(F)c1ccc(Nc2noc3c(C(F)(F)F)cccc23)cn1`, the IC50 amounted to 3400 nM in data set [2] and 74 nM in data set [1]. Molecule `FC(F)(F)c1ccc(Nc2n[nH]c3ccccc23)cc1` registered an IC50 in [1] above 10000 nM. On to `c1ccc(-c2ccc(Nc3noc4ccccc34)cc2)cc1`, for which the IC50 in [2] came to 740 nM; in data set [1], 170 nM. `c1ccc(CNc2cc(-c3ccccc3)ccn2)cc1` had an IC50 in data set [1] above 10000 nM. As for `c1ccc2c(Nc3noc4ccccc34)cccc2c1`, the figures for the IC50 in data set [2] and in data set [1] were 4600 nM and 840 nM, respectively.

As to `FC(F)(F)c1ccc(Nc2noc3ccccc23)cc1`, the results for the IC50 in data set [2] and in data set [1] were 76 nM and 25 nM, respectively. In the same order, the values of `FC(F)(F)c1ccc(Nc2noc3c(C(F)(F)F)cccc23)nc1` are above 10000 nM and above 10000 nM. Turning to `FC(F)(F)Oc1cccc(Nc2noc3ccccc23)c1`, the IC50 in [2] and in [1] was 160 nM each time. As to `FC(F)(F)c1ccc(Nc2noc3ccncc23)cc1`, it took 340 nM to reach half-maximal inhibition in data set [1] (IC50). As for `c1ccc(CNc2ccc(-c3ccccc3)cn2)cc1`, in [1], the IC50 was above 10000 nM.

Take `c1ccc(CNc2nnc(Cc3ccccc3)o2)cc1`: the IC50 in data set [1] was above 10000 nM. On to `FC(F)(F)c1ccc(Nc2noc3cc(-c4ccccc4C(F)(F)F)ccc23)cc1`, for which the values for the IC50 in data set [2] and in [1] were 70 nM and 8 nM, respectively.

With `FC(F)(F)c1ccc(Nc2cc(-c3ccccc3)on2)cc1`, the IC50 in [1] was above 10000 nM. As to `FC(F)(F)c1ccc(Nc2noc3c(-c4ccc5[nH]ccc5c4)cccc23)cc1`, the half-inhibitory concentration (IC50) in [2] worked out at 41 nM; in data set [1], 8 nM. Take `FC(F)(F)c1ccc(Nc2noc3c(C(F)(F)F)cccc23)cc1`: the figures for the IC50 in data set [2], in data set [1] and in data set [9] were 127 nM, 4 nM and 1200 nM, respectively. Further, the Fu turned out to be 0.7% in the data set with Plasma [3] and 0.9% in the data set with Plasma [4]. In data set [5], this molecule displayed a bioavailability of 98%. The Vd in data set [6] turned out to be 7 L/kg. In addition, the half-life in data set [7] is 5.9 h. Also, in data set [8], the clearance came to 30 mL/min/kg. Consider `c1ccc2cc(Nc3noc4ccccc34)ccc2c1`, for which the IC50 in data set [1] came out at 1200 nM.

Consider `c1ccc(CNc2cnc3ccccc3n2)cc1`, for which the IC50 in data set [1] is above 10000 nM. Consider `FC(F)(F)c1ccc(Nc2noc3cc(-c4ccc5[nH]ccc5c4)ccc23)cc1`, for which the IC50 in data set [2] was 77 nM; in [1], 70 nM. For `FC(F)(F)c1ccc(Nc2noc3cc(-c4cccnc4)ccc23)cc1`, the results for the IC50 in data set [2] and in data set [1] were 20 nM and 23 nM, respectively. In [1], `FC(F)(F)c1ccc(CNc2noc3ccccc23)cc1` registered an IC50 of 1200 nM.

Turning to `FC(F)(F)c1ccc(Nc2noc3c(C(F)(F)F)nccc23)cc1`, the IC50 amounted to 300 nM in data set [2] and 19 nM in data set [1]. With `FC(F)(F)c1ccc(Nc2noc3cnccc23)cc1`, in data set [1], it took 31 nM to reach half-maximal inhibition (IC50). The same measure, in the same setting: in the case of `c1ccc(CNc2nc3ccccc3o2)cc1` it was above 10000 nM. With `FC(F)(F)c1ccc(Nc2noc3cc(-c4ccncc4)ccc23)cc1`, the IC50 in [2] is 19 nM; in data set [1] it was 58 nM. The molecule `c1ccc(CNc2cnc(-c3ccccc3)cn2)cc1` had an IC50 in data set [1] above 10000 nM. On to `FC(F)(F)c1ccc(Nc2noc3ncccc23)cc1`, for which, in data set [1], the IC50 was 27 nM.

In the case of `c1ccc(Cc2nnc(Nc3ccccc3)o2)cc1`, the IC50 in data set [1] was above 10000 nM. Turning to `FC(F)(F)c1ccc(Nc2noc3c(-c4cccc(C(F)(F)F)c4)cccc23)cc1`, the figures for the IC50 in data set [2] and in data set [1] were 130 nM and 10 nM, respectively. In the same order, the values of `Cc1cccnc1-c1ccc2c(Nc3ccc(C(F)(F)F)cc3)noc2c1` are 290 nM and 70 nM. `c1ccc(CNc2nnc(-c3ccccc3)o2)cc1` returned an IC50 in data set [1] above 10000 nM. The same measure, in the same setting: for `FC(F)(F)c1ccc(CNc2cc(-c3ccccc3)on2)cc1` the value was 4700 nM. Regarding `FC(F)(F)c1ccc(Nc2noc3cc(-c4cccc5cnccc45)ccc23)cc1`, the IC50 in data set [2] was determined as 30 nM; in data set [1], 19 nM. On the same counts, the results for `FC(F)(F)Oc1ccc(Nc2noc3ccccc23)cc1` are 170 nM and 60 nM.

On to `FC(F)(F)c1ccc(Nc2noc3cc(C(F)(F)F)ccc23)cc1`, for which 18 nM corresponded to half-maximal inhibition in [1] (IC50). Still for that read-out and setting: for `FC(F)(F)c1nnc(Nc2ccccc2)o1` the value was 2000 nM; for `FC(F)(F)c1ccccc1Nc1noc2ccccc12`, 960 nM.

Turning to `FC(F)(F)c1ccc(Nc2noc3ccc(C(F)(F)F)cc23)cc1`, the IC50 in data set [2] stood at 1500 nM; in data set [1], 40 nM. On the same counts, the results for `FC(F)(F)c1ccc(Nc2noc3cc(-c4cccc(C(F)(F)F)c4)ccc23)cc1` are 570 nM and 470 nM. Turning to `c1ccc(-c2cccc(Nc3noc4ccccc34)c2)cc1`, the midpoint of inhibition in [1], the IC50, lay at 960 nM. Still for that read-out and setting: for `FC(F)(F)c1ccc(Nc2nsc3ccccc23)cc1` the value was 2500 nM.
